Measurements taken from ChEMBL document CHEMBL1921722, “In vitro and in vivo evaluation of select kahalalide F analogs with antitumor and antifungal activities” (Bioorg Med Chem, 2011).
Active and inactive are the calls of the source.

Experiments:
[1] = test system: M14; assay: Cytotoxicity against human M14 cells by sulforhodamine B assay; format: functional; conditions: for TGI: read-out: pTGI (converted)
In short: (§1)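 NCI Developmental Therapeutics Program 60-cell-line human tumor panel screen, run at NCI. A single-concentration pre-screen was followed by a five-concentration dose-response in 10-fold steps. GI50 is the concentration that reduces growth of treated cells to half that of untreated control cells. TGI is the concentration that completely halts growth.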

[2] = test system: SK-OV-3; assay: Cytotoxicity against human SKOV3 cells by sulforhodamine B assay; format: functional; in short: as §1
[3] = test system: SK-MEL-2; assay: Cytotoxicity against human SK-MEL-2 cells assessed as cell growth at 8 nM by sulforhodamine B assay relative to control; format: functional; conditions: read-out: Activity
[4] = test system: M14; assay: Cytotoxicity against human M14 cells assessed as cell growth at 8 nM by sulforhodamine B assay relative to control; format: functional; conditions: read-out: Activity
[5] = test system: KM12; assay: Cytotoxicity against human KM12 cells assessed as cell growth at 8 nM by sulforhodamine B assay relative to control; format: functional; conditions: read-out: Activity
[6] = test system: MDA-MB-231; assay: Cytotoxicity against human MDA-MB-231 cells by sulforhodamine B assay; format: functional; conditions: for TGI: read-out: pTGI (converted); in short: as §1
[7] = test system: Mus musculus; assay: Acute toxicity in athymic nude mouse assessed as mortality at 200 mg/kg, […] after 19 days; format: organism-based; set-up: dose 200 mg/kg, route intraperitoneal; conditions: in vivo, ip, 456 h
[8] = test system: UO-31; assay: Cytotoxicity against human UO31 cells assessed as cell growth at 8 nM by sulforhodamine B assay relative to control; format: functional; conditions: read-out: Activity
[9] = test system: DU-145; assay: Cytotoxicity against human DU145 cells assessed as cell growth at 8 nM by sulforhodamine B assay relative to control; format: functional; conditions: read-out: Activity
In short: (§2)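 Run at NCI in the DTP 60-cell-line human tumor panel by standard procedure. Compounds were first screened at a single concentration, then tested at five tenfold-spaced concentrations. GI50 is the concentration reducing treated-cell growth to half that of untreated controls; TGI is the concentration completely halting growth.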

[10] = test system: MDA-MB-435; assay: Cytotoxicity against human MDA-MB-435 cells assessed as cell growth at 8 nM by sulforhodamine B assay relative to control; format: functional; conditions: read-out: Activity
[11] = test system: NCI-H460; assay: Cytotoxicity against human NCI-H460 cells assessed as cell growth at 80 nM by sulforhodamine B assay relative to control; format: functional; conditions: read-out: Activity
[12] = test system: HCC 2998; assay: Cytotoxicity against human HCC2998 cells assessed as cell growth at 80 nM by sulforhodamine B assay relative to control; format: functional; conditions: read-out: Activity
[13] = test system: HCT-116; assay: Cytotoxicity against human HCT116 cells assessed as cell growth at 80 nM by sulforhodamine B assay relative to control; format: functional; conditions: read-out: Activity
[14] = test system: HT-29; assay: Cytotoxicity against human HT-29 cells assessed as cell growth at 80 nM by sulforhodamine B assay relative to control; format: functional; conditions: read-out: Activity
[15] = test system: UACC-257; assay: Cytotoxicity against human UACC257 cells assessed as cell growth at 80 nM by sulforhodamine B assay relative to control; format: functional; conditions: read-out: Activity
[16] = test system: SN12C; assay: Cytotoxicity against human SN12C cells assessed as cell growth at 80 nM by sulforhodamine B assay relative to control; format: functional; conditions: read-out: Activity
[17] = test system: DU-145; assay: Cytotoxicity against human DU145 cells assessed as cell growth at 80 nM by sulforhodamine B assay relative to control; format: functional; conditions: read-out: Activity
[18] = test system: COLO 205; assay: Cytotoxicity against human COLO205 cells assessed as cell growth at 800 nM by sulforhodamine B assay relative to control; format: functional; conditions: read-out: Activity; in short: as §2
[19] = test system: SK-MEL-2; assay: Cytotoxicity against human SK-MEL-2 cells assessed as cell growth at 800 nM by sulforhodamine B assay relative to control; format: functional; conditions: read-out: Activity
[20] = test system: SK-MEL-5; assay: Cytotoxicity against human SK-MEL-5 cells assessed as cell growth at 800 nM by sulforhodamine B assay relative to control; format: functional; conditions: read-out: Activity
[21] = test system: NCI/ADR-RES; assay: Cytotoxicity against human NCI/ADR-RES cells assessed as cell growth at 800 nM by sulforhodamine B assay relative to control; format: functional; conditions: read-out: Activity
[22] = test system: T47D; assay: Cytotoxicity against human T47D cells assessed as cell growth at 800 nM by sulforhodamine B assay relative to control; format: functional; conditions: read-out: Activity
[23] = test system: HCT-15; assay: Cytotoxicity against human HCT15 cells assessed as cell growth at 8 uM by sulforhodamine B assay relative to control; format: functional; conditions: read-out: Activity
[24] = test system: LOX IMVI; assay: Cytotoxicity against human LOXIMVI cells assessed as cell growth at 8 uM by sulforhodamine B assay relative to control; format: functional; conditions: read-out: Activity
[25] = test system: ACHN; assay: Cytotoxicity against human ACHN cells assessed as cell growth at 8 uM by sulforhodamine B assay relative to control; format: functional; conditions: read-out: Activity; in short: as §2
[26] = test system: PC-3; assay: Cytotoxicity against human PC3 cells assessed as cell growth at 8 uM by sulforhodamine B assay relative to control; format: functional; conditions: read-out: Activity
[27] = test system: NCI/ADR-RES; assay: Cytotoxicity against human NCI/ADR-RES cells assessed as cell growth at 8 uM by sulforhodamine B assay relative to control; format: functional; conditions: read-out: Activity
[28] = test system: BT-549; assay: Cytotoxicity against human BT549 cells assessed as cell growth at 8 uM by sulforhodamine B assay relative to control; format: functional; conditions: read-out: Activity; in short: as §2
[29] = test system: NCI-H226; assay: Cytotoxicity against human NCI-H226 cells assessed as cell growth at 80 uM by sulforhodamine B assay relative to control; format: functional; conditions: read-out: Activity
[30] = test system: SNB-75; assay: Cytotoxicity against human SNB75 cells assessed as cell growth at 80 uM by sulforhodamine B assay relative to control; format: functional; conditions: read-out: Activity
[31] = test system: UACC-62; assay: Cytotoxicity against human UACC62 cells assessed as cell growth at 80 uM by sulforhodamine B assay relative to control; format: functional; conditions: read-out: Activity
[32] = test system: PC-3; assay: Cytotoxicity against human PC3 cells assessed as cell growth at 80 uM by sulforhodamine B assay relative to control; format: functional; conditions: read-out: Activity
[33] = test system: BT-549; assay: Cytotoxicity against human BT549 cells assessed as cell growth at 80 uM by sulforhodamine B assay relative to control; format: functional; conditions: read-out: Activity; in short: as §2
[34] = test system: COLO 205; assay: Antitumor activity against human COLO205 cells xenografted in mouse assessed as tumor cell killing at 4.7 mg/kg, ip qd for 4 days by MTT assay; format: functional, organism-based; set-up: dose 4.7 mg/kg
In short: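 Hollow-fiber assay in mice. Tumor lines were grown in RPMI-1640 with 10% FBS and 2 mM glutamine. Cells at 2 × 10^6 cells/ml were loaded into 1 mm PVDF fibers (500,000 Da cutoff), heat-sealed at 2 cm and held 24–48 h at 37 °C, 5% CO2 before implantation. Compound was given IP. Fibers were collected the day after the fourth treatment for MTT (OD 540 nm, group means). A ≥50% cut in percent net growth versus vehicle counted as positive.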

[35] = test system: HOP-62; assay: Cytotoxicity against human HOP62 cells by sulforhodamine B assay; format: functional; conditions: for TGI: read-out: pTGI (converted)
In short: (§3)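 Run by the NCI Developmental Therapeutics Program on its 60-line human tumour cell panel using the standard procedure. Compounds went through a single-concentration prescreen first, and those active by NCI criteria went on to a five-concentration growth-inhibition test. GI50 is the concentration that cuts growth of treated cells to half that of untreated control cells.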

[36] = test system: HCT-15; assay: Cytotoxicity against human HCT15 cells by sulforhodamine B assay; format: functional; in short: as §3

## C/C=C1\NC(=O)[C@H](Cc2ccccc2)NC(=O)[C@@H](C(C)C)NC(=O)[C@@H]([C@@H](C)CC)NC(=O)[C@H](NC(=O)[C@H](NC(=O)[C@H](CCCNCc2ccc(N3CCOCC3)cc2)NC(=O)[C@H]2CCCN2C(=O)[C@H](NC(=O)[C@@H](NC(=O)[C@@H](NC(=O)[C@H](NC(=O)CCCC(C)C)C(C)C)[C@@H](C)O)C(C)C)C(C)C)[C@@H](C)CC)[C@@H](C)OC(=O)[C@H](C(C)C)NC1=O
[1]
  GI50: 1410 nM
  LC50: 4680 nM
  TGI: 2570 nM
[2]; read-out: GI50
  GI50: 178 nM
[2]; read-out: TGI
  TGI: 415 nM
[2]; read-out: pGI50 (converted)
  GI50: 178 nM
[2]; read-out: pTGI (converted)
  TGI: 417 nM
[3]
  growth at 0.008 µM: 105%
[4]
  growth at 0.008 µM: 99%
[5]
  growth at 0.008 µM: 106%
[6]
  GI50: 2630 nM
  LC50: > 75900 nM
  TGI: 15500 nM
[7]
  Activity: Toxic
[8]
  growth at 0.008 µM: 101%
[9]
  growth at 0.008 µM: 99%
[10]
  growth at 0.008 µM: 103%
[11]
  growth at 0.08 µM: 103%
[12]
  growth at 0.08 µM: 98%
[13]
  growth at 0.08 µM: 100%
[14]
  growth at 0.08 µM: 93%
[15]
  growth at 0.08 µM: 103%
[16]
  growth at 0.08 µM: 91%
[17]
  growth at 0.08 µM: 89%
[18]
  growth at 0.8 µM: -52%
[19]
  growth at 0.8 µM: 105%
[20]
  growth at 0.8 µM: 90%
[21]
  growth at 0.8 µM: 85%
[22]
  growth at 0.8 µM: -23%
[23]
  growth at 8 µM: -82%
[24]
  growth at 8 µM: 20%
[25]
  growth at 8 µM: -84%
[26]
  growth at 8 µM: -91%
[27]
  growth at 8 µM: -43%
[28]
  growth at 8 µM: -66%
[29]
  growth at 80 µM: -26%
[30]
  growth at 80 µM: -7%
[31]
  growth at 80 µM: -81%
[32]
  growth at 80 µM: -67%
[33]
  growth at 80 µM: -49%
[34]
  Activity: inactive
[35]
  GI50: 1410 nM
  LC50: 5750 nM
  TGI: 2820 nM
[36]; read-out: GI50
  GI50: 264 nM
[36]; read-out: TGI
  TGI: 814 nM
[36]; read-out: pGI50 (converted)
  GI50: 263 nM
[36]; read-out: pTGI (converted)
  TGI: 813 nM

## C/C=C1\NC(=O)[C@H](Cc2ccccc2)NC(=O)[C@@H](C(C)C)NC(=O)[C@@H]([C@@H](C)CC)NC(=O)[C@H](NC(=O)[C@H](NC(=O)[C@H](CCCNCc2ccc(F)c(C)c2)NC(=O)[C@H]2CCCN2C(=O)[C@H](NC(=O)[C@@H](NC(=O)[C@@H](NC(=O)[C@H](NC(=O)CCCC(C)C)C(C)C)[C@@H](C)O)C(C)C)C(C)C)[C@@H](C)CC)[C@@H](C)OC(=O)[C@H](C(C)C)NC1=O
[1]
  GI50: 1350 nM
  TGI: 2400 nM
[2]
  LC50: 891 nM
[2]; read-out: GI50
  GI50: 173 nM
[2]; read-out: TGI
  TGI: 370 nM
[2]; read-out: pGI50 (converted)
  GI50: 174 nM
[2]; read-out: pTGI (converted)
  TGI: 372 nM
[3]
  growth at 0.008 µM: 98%
[4]
  growth at 0.008 µM: 105%
[5]
  growth at 0.008 µM: 107%
[6]
  GI50: 1450 nM
  LC50: 6920 nM
  TGI: 3160 nM
[7]
  Activity: Non-toxic
[8]
  growth at 0.008 µM: 100%
[9]
  growth at 0.008 µM: 99%
[10]
  growth at 0.008 µM: 109%
[11]
  growth at 0.08 µM: 104%
[12]
  growth at 0.08 µM: 105%
[13]
  growth at 0.08 µM: 96%
[14]
  growth at 0.08 µM: 102%
[15]
  growth at 0.08 µM: 101%
[16]
  growth at 0.08 µM: 94%
[17]
  growth at 0.08 µM: 87%
[18]
  growth at 0.8 µM: -66%
[19]
  growth at 0.8 µM: 100%
[20]
  growth at 0.8 µM: 83%
[21]
  growth at 0.8 µM: 91%
[22]
  growth at 0.8 µM: -50%
[23]
  growth at 8 µM: -92%
[24]
  growth at 8 µM: -85%
[25]
  growth at 8 µM: -97%
[26]
  growth at 8 µM: -95%
[27]
  growth at 8 µM: -76%
[28]
  growth at 8 µM: -88%
[29]
  growth at 80 µM: -18%
[30]
  growth at 80 µM: -19%
[31]
  growth at 80 µM: -91%
[32]
  growth at 80 µM: -76%
[33]
  growth at 80 µM: -58%
[34]
  Activity: inactive
[35]
  GI50: 1200 nM
  LC50: 4370 nM
  TGI: 2290 nM
[36]
  LC50: 1380 nM
[36]; read-out: GI50
  GI50: 181 nM
[36]; read-out: TGI
  TGI: 419 nM
[36]; read-out: pGI50 (converted)
  GI50: 182 nM
[36]; read-out: pTGI (converted)
  TGI: 417 nM
